According to ChEMBL document CHEMBL4265991 (Bioorg Med Chem, 2018):
In brackets after ≈: the same amount, converted by molar mass.

Key:
[1] = Cytotoxicity against human HepG2 cells after 24 hrs by resazurin dye-based fluorescence analysis; format: cell-based
How it was run: (§1)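 Cells seeded at 3000 per well in DMEM with 10% FBS. Compound […], applied as a 2-fold dilution series mixed directly with the cells. Incubated 24 h at 37 °C in 5% CO2, then 10 µM resazurin was added for 3 h. Fluorescence read at ex/em 560/590 nm. DMSO served as negative control.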

[2] = target: Inosine-5'-monophosphate dehydrogenase 1 (Homo sapiens, UniProt P20839); experiment: Inhibition of recombinant human His-tagged IMPDH1 expressed in Escherichia coli BL21 (DE3) using IMP as substrate in presence of NAD
Inosine-5'-monophosphate dehydrogenase 1, sequence (P20839 whole entry): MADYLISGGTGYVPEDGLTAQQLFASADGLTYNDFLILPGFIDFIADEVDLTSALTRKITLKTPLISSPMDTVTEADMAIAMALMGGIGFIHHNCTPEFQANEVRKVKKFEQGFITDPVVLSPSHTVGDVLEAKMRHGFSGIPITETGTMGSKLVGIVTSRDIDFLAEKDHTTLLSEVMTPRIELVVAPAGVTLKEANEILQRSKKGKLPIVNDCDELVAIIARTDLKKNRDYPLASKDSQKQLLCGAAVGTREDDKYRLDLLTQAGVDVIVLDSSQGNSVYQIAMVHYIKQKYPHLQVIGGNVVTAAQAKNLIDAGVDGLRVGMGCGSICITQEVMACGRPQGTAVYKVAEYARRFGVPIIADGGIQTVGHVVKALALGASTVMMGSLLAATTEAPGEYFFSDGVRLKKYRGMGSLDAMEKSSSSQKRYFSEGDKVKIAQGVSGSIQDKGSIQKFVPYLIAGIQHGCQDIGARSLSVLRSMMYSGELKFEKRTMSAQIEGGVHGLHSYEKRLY
How it was run: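 His-tag-cleaved human IMPDH from E. coli BL21(DE3) pLysS at 0.2 µM. NAD 100 µM, IMP 125 µM; reaction started with IMP. NADH followed at 340 nm. Compounds tested 30 to 0.93 µM. IC50 from variable-slope fit normalized to no-inhibitor and 20 µM MPA controls; n ≥ 3.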

[3] = test system: Cryptococcus neoformans; experiment: Antifungal activity against Cryptococcus neoformans after 24 hrs by two fold serial dilution method
[4] = Cytotoxicity against HEK293 cells after 24 hrs by resazurin dye-based fluorescence analysis; format: cell-based; conditions: human; how it was run: as §1
[5] = test system: Candida albicans; experiment: Antifungal activity against Candida albicans after 24 hrs by OD530 reading based two fold serial dilution method
[6] = target: Inosine-5'-monophosphate dehydrogenase 2 (Homo sapiens, UniProt P12268); experiment: Inhibition of recombinant human His-tagged IMPDH2 expressed in Escherichia coli BL21 (DE3) using IMP as substrate in presence of NAD
[7] = target: Inosine-5'-monophosphate dehydrogenase (Cryptococcus neoformans var. neoformans serotype D (strain JEC21 /ATCC MYA-565) (Filobasidiella neoformans), UniProt Q5KP44); experiment: Inhibition of recombinant Cryptococcus neoformans His-tagged IMPDH expressed in Escherichia coli BL21 (DE3) using IMP as substrate in presence of NAD
Inosine-5'-monophosphate dehydrogenase, sequence (Q5KP44 whole entry): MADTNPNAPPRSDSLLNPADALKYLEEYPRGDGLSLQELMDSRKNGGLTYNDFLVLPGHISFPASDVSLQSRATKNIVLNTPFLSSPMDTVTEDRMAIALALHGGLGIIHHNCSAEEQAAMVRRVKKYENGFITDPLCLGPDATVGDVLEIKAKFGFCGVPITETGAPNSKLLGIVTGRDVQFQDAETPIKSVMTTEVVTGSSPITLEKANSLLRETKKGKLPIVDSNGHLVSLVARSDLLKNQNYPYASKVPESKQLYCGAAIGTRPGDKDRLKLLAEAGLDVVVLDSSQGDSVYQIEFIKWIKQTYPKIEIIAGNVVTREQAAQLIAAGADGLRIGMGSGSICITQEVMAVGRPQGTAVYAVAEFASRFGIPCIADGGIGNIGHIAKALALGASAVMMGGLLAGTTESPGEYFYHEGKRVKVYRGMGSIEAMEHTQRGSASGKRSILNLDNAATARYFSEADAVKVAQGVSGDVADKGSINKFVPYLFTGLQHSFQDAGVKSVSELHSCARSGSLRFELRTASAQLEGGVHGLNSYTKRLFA
How it was run: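 Recombinant C. neoformans IMPDH (E. coli BL21(DE3) pLysS) at 0.2 µM. IMP and NAD each 500 µM; reaction started with IMP. NADH followed at 340 nm. Compounds tested 20 to 0.02 µM. % activity normalized to no-inhibitor and 20 µM MPA controls, fitted by variable-slope dose-response; n ≥ 3.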

[8] = Drug level in DTT containing buffer treated with 3-((5-Phenyl-1,3,4-oxadiazol-2-yl)thio)benzo[b]thiophene-1,1-dioxide by LC-MS analysis; format: physicochemical
[9] = Drug metabolism in DTT containing buffer assessed as formation of 5-phenyl-1,3,4-oxadiazole-2-thiol by LC-MS analysis; format: physicochemical

| Compound | CC50 at 24 h [1] [µM] | IC50 [2] [µM] | MIC [3] [µM] | CC50 at 24 h [4] [µM] | MIC [5] [µM] | IC50 [6] [µM] | IC50 [7] [µM] | Drug metabolism [8] | Drug metabolism [9] |
| --- | --- | --- | --- | --- | --- | --- | --- | --- | --- |
| Nc1ccc(-c2nnc(SC3=CS(=O)(=O)c4ccccc43)o2)cc1 | 24 | 13.8 | 33 (≈ 11.8 µg/mL) | 4 | > 179 | 4.5 | 1.01 |  |  |
| O=S1(=O)C=C(Sc2nnc(-c3ccccn3)o2)c2ccccc21 | 24 | 13.2 | 6 (≈ 2.06 µg/mL) | 5 | 4 (≈ 1.37 µg/mL) | 4.2 | 1.06 |  |  |
| O=S1(=O)C=C(Sc2nnc(C3CCCCC3)o2)c2ccccc21 | 15 | 7.6 | 7 (≈ 2.44 µg/mL) | 3 | 46 (≈ 16 µg/mL) | 2.2 | 0.67 |  |  |
| Cc1ccc(-c2nnc(SC3=CS(=O)(=O)c4ccccc43)o2)cc1 | 31 | 20.3 | 22 (≈ 7.84 µg/mL) | 3 | 90 (≈ 32.1 µg/mL) | 5.7 | 0.41 |  |  |
| COC(=O)c1ccc(-c2nnc(SC3=CS(=O)(=O)c4ccccc43)o2)cc1 | 18 | > 30 | 60 (≈ 24 µg/mL) | 4 | > 160 | > 30 | 0.34 |  |  |
| O=S1(=O)C=C(Sc2nnc(-c3cccc(Cl)c3)o2)c2ccccc21 | 27 | 10.1 | 6 (≈ 2.26 µg/mL) | 6 | 167 (≈ 62.9 µg/mL) | 1.6 | 0.4 |  |  |
| C[C@@H]1[C@H](O)[C@@H](C)/C=C/C=C/C=C/C=C/C=C/C=C/C=C/[C@H](O[C@@H]2O[C@H](C)[C@@H](O)[C@H](N)[C@@H]2O)C[C@@H]2O[C@](O)(C[C@@H](O)C[C@@H](O)[C@H](O)CC[C@@H](O)C[C@@H](O)CC(=O)O[C@H]1C)C[C@H](O)[C@H]2C(=O)O [AMPHOTERICIN B] |  |  | 0.25 (≈ 0.231 µg/mL) |  | 0.18 (≈ 0.166 µg/mL) |  |  |  |  |
| O=S1(=O)C=C(Sc2nnc(-c3ccncc3)o2)c2ccccc21 | 17 | 8.6 | 9 (≈ 3.09 µg/mL) | 4 | 6 (≈ 2.06 µg/mL) | 2.1 | 0.76 |  |  |
| S=c1[nH]nc(-c2ccccc2)o1 |  |  |  |  |  |  |  | Metabolite_Detected |  |
| COc1c(C)c2c(c(O)c1C/C=C(\C)CCC(=O)O)C(=O)OC2 [MYCOPHENOLIC ACID] |  | 0.26 |  |  |  |  | 0.12 |  |  |
| O=S1(=O)C=C(Sc2nnc(-c3ccc(Cl)cc3)o2)c2ccccc21 | 22 | 11.1 | 16 (≈ 6.03 µg/mL) | 3 | 167 (≈ 62.9 µg/mL) | 1.5 | 0.49 |  |  |
| COc1ccc(-c2nnc(SC3=CS(=O)(=O)c4ccccc43)o2)cc1 | 22 | > 30 | 172 (≈ 64.1 µg/mL) | 2 | 172 (≈ 64.1 µg/mL) | > 30 | 1.7 |  |  |
| COc1ccccc1-c1nnc(SC2=CS(=O)(=O)c3ccccc32)o1 | 16 | 9.9 | 64 (≈ 23.8 µg/mL) | 3 | 172 (≈ 64.1 µg/mL) | 3.2 | 0.48 |  |  |
| CC(=O)Nc1ccc(-c2nnc(SC3=CS(=O)(=O)c4ccccc43)o2)cc1 | 31 | 20.4 | > 160 | 4 | > 160 | 4.4 | 0.16 |  |  |
| O=S1(=O)C=C(Sc2nnc(-c3ccccc3Cl)o2)c2ccccc21 | 25 | 7.2 | 6 (≈ 2.26 µg/mL) | 4 | 167 (≈ 62.9 µg/mL) | 1.2 | 0.23 |  |  |
| COc1cccc(-c2nnc(SC3=CS(=O)(=O)c4ccccc43)o2)c1 | 20 | 4.3 | 8 (≈ 2.98 µg/mL) | 3 | 172 (≈ 64.1 µg/mL) | 1.2 | 0.15 |  |  |
| OC(Cn1cncn1)(Cn1cncn1)c1ccc(F)cc1F [FLUCONAZOLE] |  |  | 0.3 (≈ 0.0919 µg/mL) |  | 8 (≈ 2.45 µg/mL) |  |  |  |  |
| O=S1(=O)C=C(Sc2nnc(-c3cccnc3)o2)c2ccccc21 | 14 | 6.3 | 4 (≈ 1.37 µg/mL) | 4 | 4 (≈ 1.37 µg/mL) | 2.6 | 0.59 |  |  |
| O=S1(=O)C=C(Sc2nnc(-c3ccccc3)o2)c2ccccc21 | 20 | 5.6 | 6 (≈ 2.05 µg/mL) | 3 | 6 (≈ 2.05 µg/mL) | 2.1 | 0.37 |  | Metabolite_Detected |
